The values that follow come from ChEMBL document CHEMBL2069294, “Synthesis and evaluation of hybrid drugs for a potential HIV/AIDS-malaria combination therapy” (Bioorg Med Chem, 2012).

Test [1] deals with Plasmodium falciparum. Put plainly: Antiplasmodial activity against Plasmodium falciparum 3D7 ring stage cells assessed as reduction parasitemia by Malstat assay. The test is classed as functional, organism-based.
In test [2] the test system is Plasmodium falciparum. As to the kind of experiment: Antiplasmodial activity against drug resistant Plasmodium falciparum Dd2 ring stage cells assessed as reduction parasitemia by Malstat assay. The test is classed as functional, organism-based.
For test [3], the system named is Human immunodeficiency virus 1. As to the kind of experiment: Antiviral activity against VSV-G pseudotyped HIV1 lentiviral particles infected in human HeLa cells incubated for 48 hrs by spectrofluorometry. It counts as functional, organism-based.
A short description of test [4]: Selectivity index, ratio of CC50 for human HeLa cells to IC50 for Plasmodium falciparum 3D7 ring stage cells. It counts as functional. In outline:
(§1)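 Ratio of HeLa MTT CC50 to Malstat IC50 against the stated P. falciparum strain (ring-stage, triplicate, 1% parasitemia).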

For another test, the system named is HeLa. Put plainly: Cytotoxicity against human HeLa cells by MTT assay. The test is classed as cell-based. The procedure, abridged:
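MTT reduction assay on HeLa cells (DMEM, 10% heat-inactivated FCS) with serial dilutions; CC50 taken as concentration giving 50% growth inhibition, ± SEM.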

The nature of test [5]: Selectivity index, ratio of CC50 for human HeLa cells to IC50 for Plasmodium falciparum Dd2 ring stage cells. It counts as functional. The procedure, abridged: as §1
A short description of test [6]: Selectivity index, ratio of CC50 for human HeLa cells to IC50 for VSV-G pseudotyped HIV1 lentiviral particles. It counts as functional. The procedure, abridged: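 Ratio of HeLa MTT CC50 to IC50 in the 48 h VSV-G-pseudotyped HIV-1 reporter assay in HeLa cells.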
Test [7] has as its system Plasmodium falciparum. Put plainly: Antiplasmodial activity against Plasmodium falciparum NF54 assessed as reduction in stage IV and V gametocyte formation at IC50 level incubated for 48 hrs measured 7 days post compound wash by Giemsa staining. It counts as functional, organism-based.
Setting [8] is: Plasmodium falciparum, 3D7, read-out: IC50.
Where [9] appears, read: Human immunodeficiency virus 1, HeLa, 48 h, read-out: IC50.

Activity calls are given as the source filed them. The rule behind the calls is not given here.

In the case of `Cc1cn([C@H]2C[C@H](n3cc(CO[C@H]4O[C@@H]5O[C@@]6(C)CC[C@H]7[C@H](C)CC[C@@H]([C@H]4C)[C@@]57OO6)nn3)[C@@H](CO)O2)c(=O)[nH]c1=O`, the IC50 with Plasmodium falciparum [1] (setting [8]) is 270 nM; in the test with Plasmodium falciparum [2], 100 nM; in test [3] (setting [9]) it was 11100 nM; in the test on HeLa it was greater than 100000 nM. Moreover, the “Ratio CC50/IC50” value is recorded as greater than 370.4 in test [4], greater than 1000 in test [5] and greater than 9 in test [6].

As for `Cc1cn([C@H]2C[C@H](NC(=O)C(=O)NCCCCCNc3ccnc4cc(Cl)ccc34)[C@@H](CO)O2)c(=O)[nH]c1=O`, the IC50 was 1940 nM in the test with Plasmodium falciparum [1] (setting [8]), 10600 nM with Plasmodium falciparum [2], “Not Active” in test [3] (hela) and greater than 100000 nM in the test with HeLa. Moreover, the results for the “Ratio CC50/IC50” value in test [4] and in test [5] were greater than 51.5 and greater than 9.5, respectively.

With `Cc1nnc(C(=O)NC(C)(C)c2nc(C(=O)NCc3ccc(F)cc3)c(O)c(=O)n2C)o1` [RALTEGRAVIR], the half-maximal inhibitory concentration (IC50) result was “Not Active” with Plasmodium falciparum [1], 10 nM in test [3] (setting [9]) and greater than 100000 nM in the test on HeLa. For the same molecule, the “Ratio CC50/IC50” value in test [6] is recorded as greater than 10000.

On to `Cc1cn([C@H]2C[C@H](NC(=O)CC3CCC4(CC3)OOC3(OO4)C4CC5CC(C4)CC3C5)[C@@H](CO[Si](c3ccccc3)(c3ccccc3)C(C)(C)C)O2)c(=O)[nH]c1=O` (stereo partly specified), for which the half-inhibitory concentration (IC50) was 270 nM with Plasmodium falciparum [1] (setting [8]), 190 nM in the test on Plasmodium falciparum [2], “Not Active” in test [3] (hela) and greater than 100000 nM in the test on HeLa. For the same molecule, the figures for the “Ratio CC50/IC50” value in test [4] and in test [5] were greater than 370.4 and greater than 526.3, respectively.

Take `Cc1cn([C@H]2C[C@H](N=[N+]=[N-])[C@@H](CO)O2)c(=O)n(CCNc2ccnc3cc(Cl)ccc23)c1=O`: the IC50 in the test with Plasmodium falciparum [1] (setting [8]) was 460 nM; in the test on Plasmodium falciparum [2], 650 nM; in test [3] (setting [9]), 7150 nM; in the test with HeLa, greater than 100000 nM. Further, the entries for the “Ratio CC50/IC50” value in test [4], in test [5] and in test [6] were greater than 217.4, greater than 153.8 and greater than 14, respectively.

Take `Cc1cn([C@H]2C[C@H](N=[N+]=[N-])[C@@H](CO)O2)c(=O)n(Cc2cccc(Nc3ccnc4cc(Cl)ccc34)c2)c1=O`: the 50% inhibitory concentration (IC50) is 160 nM with Plasmodium falciparum [1] (setting [8]), 220 nM with Plasmodium falciparum [2], 1760 nM in test [3] (setting [9]) and greater than 100000 nM in the test with HeLa. The “Ratio CC50/IC50” value in test [4] is listed as greater than 625; in test [5], greater than 454.5; in test [6] it was greater than 56.8.

As to `Cc1cn([C@H]2C[C@H](NC(=O)C(=O)NCCCCCNc3ccnc4cc(Cl)ccc34)[C@@H](CO[Si](c3ccccc3)(c3ccccc3)C(C)(C)C)O2)c(=O)[nH]c1=O`, the IC50 with Plasmodium falciparum [1] (setting [8]) stood at 380 nM; in the test with Plasmodium falciparum [2] it was 80 nM; in test [3] (setting [9]) it was 900 nM; in the test on HeLa, 28600 nM. Moreover, the “Ratio CC50/IC50” value is given as 75.4 in test [4], 358.1 in test [5] and 31.8 in test [6].

In the case of `Cc1cn([C@H]2C[C@H](NC(=O)NCCNc3ccnc4cc(Cl)ccc34)[C@@H](CO[Si](c3ccccc3)(c3ccccc3)C(C)(C)C)O2)c(=O)[nH]c1=O`, the IC50 with Plasmodium falciparum [1] (setting [8]) is 370 nM; in the test on Plasmodium falciparum [2], 340 nM; in test [3] (hela), “Not Active”; with HeLa it was 23800 nM. The “Ratio CC50/IC50” value in test [4] came to 64.3; in test [5], 69.9.

For the molecule `CCN(CC)CCCC(C)Nc1ccnc2cc(Cl)ccc12` (stereo unspecified) [CHLOROQUINE], the IC50 was 12500 nM in test [3] (setting [9]) and greater than 100000 nM in the test with HeLa.

As for `Cc1cn([C@H]2C[C@H](NC(=O)CC3CCC4(CC3)OOC3(OO4)C4CC5CC(C4)CC3C5)[C@@H](CO)O2)c(=O)[nH]c1=O` (stereo partly specified), the half-maximal inhibitory concentration (IC50) in the test with Plasmodium falciparum [1] (setting [8]) is 220 nM; in the test on Plasmodium falciparum [2], 100 nM; in test [3] (hela), “Not Active”; in the test on HeLa, 23400 nM. In addition, the entries for the “Ratio CC50/IC50” value in test [4] and in test [5] were 106.3 and 233.8, respectively.

For the molecule `NCCNc1ccnc2cc(Cl)ccc12`, the concentration for half-maximal inhibition (IC50) in the test with Plasmodium falciparum [1] (setting [8]) is 30 nM; in test [3] (hela), “Not Active”; in the test on HeLa, 63400 nM. In addition, the “Ratio CC50/IC50” value in test [4] is recorded as 2114.7; in test [5], 275.8.

`Cc1cn([C@H]2C[C@H](NC(=O)NCCNc3ccnc4cc(Cl)ccc34)[C@@H](CO)O2)c(=O)[nH]c1=O`: the half-maximal inhibitory concentration (IC50) was 3530 nM with Plasmodium falciparum [1] (setting [8]), 31600 nM in the test with Plasmodium falciparum [2], “Not Active” in test [3] (hela) and greater than 100000 nM in the test with HeLa. Besides, the figures for the “Ratio CC50/IC50” value in test [4] and in test [5] were greater than 28.3 and greater than 3.2, respectively.

Consider `Cc1cn([C@H]2C[C@H](N=[N+]=[N-])[C@@H](CO)O2)c(=O)[nH]c1=O` [ZIDOVUDINE], for which the IC50 entry was “Not Active” in the test on Plasmodium falciparum [1], 40 nM in test [3] (setting [9]) and greater than 100000 nM in the test with HeLa.

Turning to `C[C@H]1[C@@H](O)O[C@@H]2O[C@@]3(C)CC[C@H]4[C@H](C)CC[C@@H]1[C@@]24OO3` [ARTENIMOL], the IC50 in the test with Plasmodium falciparum [1] (setting [8]) is 30 nM; in the test with Plasmodium falciparum [2], 10 nM; in test [3] (hela) it was “Not Active”; in the test with HeLa, greater than 100000 nM. Besides, in test [4], the “Ratio CC50/IC50” value is given as greater than 3333.3. Besides, the inhibition entry in the test on Plasmodium falciparum [7] was “Active”.

On to `Cc1cn([C@H]2C[C@H](NC(=O)NCCCCCNc3ccnc4cc(Cl)ccc34)[C@@H](CO)O2)c(=O)[nH]c1=O`, for which the IC50 was 5180 nM in the test on Plasmodium falciparum [1] (setting [8]), 8020 nM in the test with Plasmodium falciparum [2], “Not Active” in test [3] (hela) and greater than 100000 nM with HeLa. Further, the “Ratio CC50/IC50” value in test [4] is recorded as greater than 19.3; in test [5], greater than 12.5.

As for `CCOC(=O)C(=O)N[C@H]1C[C@H](n2cc(C)c(=O)[nH]c2=O)O[C@@H]1CO[Si](c1ccccc1)(c1ccccc1)C(C)(C)C`, the IC50 was 11100 nM in the test with Plasmodium falciparum [1] (setting [8]), 12100 nM with Plasmodium falciparum [2], “Not Active” in test [3] (hela) and 64000 nM with HeLa. Further, the “Ratio CC50/IC50” value came out at 5.75 in test [4] and 5.3 in test [5].

Consider `COc1cc(NC(C)CCCN)c2ncccc2c1` (stereo unspecified), for which the inhibition entry with Plasmodium falciparum [7] was “Active”.

On to `Cc1cn([C@H]2C[C@H](NC(=O)NCCCCCNc3ccnc4cc(Cl)ccc34)[C@@H](CO[Si](c3ccccc3)(c3ccccc3)C(C)(C)C)O2)c(=O)[nH]c1=O`, for which the IC50 in the test with Plasmodium falciparum [1] (setting [8]) was 580 nM; with Plasmodium falciparum [2], 80 nM; in test [3] (setting [9]), 7920 nM; with HeLa, 36100 nM. Further, the “Ratio CC50/IC50” value in test [4] was 62.3; in test [5], 451.6; in test [6], 4.6.

As to `OCc1cccc(Nc2ccnc3cc(Cl)ccc23)c1`, the IC50 in the test on Plasmodium falciparum [1] (setting [8]) is 1420 nM; with Plasmodium falciparum [2], 1460 nM; in test [3] (hela), “Not Active”; in the test with HeLa, greater than 100000 nM. Moreover, the “Ratio CC50/IC50” value is on record as greater than 70.4 in test [4] and greater than 68.5 in test [5].

Take `OCCNc1ccnc2cc(Cl)ccc12`: the concentration for half-maximal inhibition (IC50) in the test on Plasmodium falciparum [1] (setting [8]) is 2200 nM; in the test on Plasmodium falciparum [2], 1720 nM; in test [3] (hela) it was “Not Active”; in the test with HeLa, greater than 100000 nM. Besides, the “Ratio CC50/IC50” value in test [4] was greater than 45.5; in test [5] it was greater than 58.1.

Regarding `NCCCCCNc1ccnc2cc(Cl)ccc12`, the IC50 in the test on Plasmodium falciparum [1] (setting [8]) was 130 nM; with Plasmodium falciparum [2] it was 230 nM; in test [3] (hela), “Not Active”; with HeLa, 56600 nM. The entries for the “Ratio CC50/IC50” value in test [4] and in test [5] were greater than 435.7 and greater than 246.3, respectively.
